Blank lines part the entries; values can stand above or below the molecule they belong to.
Columns and labels:
CIB1 = molecular target: T1, CIB1 (Homo sapiens, UniProt Q99828); assay: Isothermal titration calorimetry; assay type: binding
T1 sequence (Q99828 1-191): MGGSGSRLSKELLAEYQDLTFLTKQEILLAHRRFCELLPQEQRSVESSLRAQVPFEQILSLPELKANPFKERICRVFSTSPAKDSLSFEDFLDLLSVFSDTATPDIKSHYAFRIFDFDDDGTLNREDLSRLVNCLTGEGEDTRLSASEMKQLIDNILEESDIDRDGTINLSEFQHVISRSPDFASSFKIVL
Method in brief: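 Recombinant CIB1 from E. coli BL21(DE3), His tag removed by TEV, dialyzed into 50 mM HEPES pH 7.4, 150 mM NaCl, 0.1 mM CaCl₂ unless otherwise noted, at 100 µM in cell. Peptides (0.8–1 mM, same buffer) injected as 10 µL every 300 s at 15 °C or 26 °C. Dilution heats taken from post-saturation injections; one-site fit; TΔS and ΔG calculated.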

[1] = molecular target: Human wild type CIB1 (calcium and integrin binding protein 1) (human) (UniProt Q99828); assay: ITC
[2] = molecular target: T2, Human wild type CIB1 (calcium and integrin binding protein 1) (human, UniProt Q99828 1-191); assay: pull-down
T2 sequence (looked up): T1 sequence (Q99828 1-191)

[3] = molecular target: T2, Human wild type CIB1 (calcium and …); assay: ITC
[4] = ITC buffer without any NaCl, calculated value

TΔS (CIB1; ITC buffer with 150 mM NaCl, calculated from ΔG = ΔH − TΔS): 4.09 kcal/mol
ΔG (CIB1; ITC buffer with 150 mM NaCl, calculated from ΔG = −RT ln Ka): -7.98 kcal/mol
TΔS (CIB1; [4]): -0.574 kcal/mol
ΔG (CIB1; [4]): -7.58 kcal/mol
Molecule: αIIb: synthetic cytoplasmic tail (CT) peptide of integrin αIIb; sequence in Table S1

dH [1]: 7.82 kcal/mol
Molecule: integrin α4 cytoplasmic tail (CT) peptide

binding result [2]: binds
Molecule: LVLAMWKVGFFKRNRPPLEEDDEEGE (domain or fragment, human, UniProt P08514 1014-1039, looked up) [MBP-αIIb cytoplasmic tail fusion protein]

Kd [3]: 4.3 µM
dH [3]: 1.74 kcal/mol
stoichiometry N [3]: 0.9
Molecule: LVFVMYRMGFFKRVRPPQEEQEREQLQPHENGEGNSET [integrin αV cytoplasmic tail (CT) peptide, wild type]

binding result [2]: binds
Molecule: LVFVMYRMGFFKRVRPPQEEQEREQLQPHENGEGNSET (domain or fragment, human, UniProt P06756 1011-1048, looked up) [MBP-αV cytoplasmic tail fusion protein]

Kd [3]: 6.9 µM
dH [3]: 5.11 kcal/mol
stoichiometry N [3]: 0.9
Molecule: LIYILYKLGFFKRSLPYGTAMEKAQLKPPATSDA [integrin α5 cytoplasmic tail (CT) peptide]

Kd [3]: 5.1 µM
dH [3]: 1 kcal/mol
stoichiometry N [3]: 1
Molecule: IILLLWKCGFFKRARTRALYEAKRQKAEMKSQPSETERLTDDY [integrin α3 cytoplasmic tail (CT) peptide]

Kd [3]: 3.2 µM
dH [3]: 1.96 kcal/mol
stoichiometry N [3]: 1.1
B1: integrin αL cytoplasmic tail (CT) peptide (peptide)
chain: IFIVLYKVGFFKRNLKEKMEAGRGVPNGIPAEDSEQLASGQEAGDPGCLKPLHEKDSESGGGKD

Reference: paper PMC4104500 (Biochemistry, 2013)
